Test results published in ChEMBL document CHEMBL5046223, “AZD5438-PROTAC: A selective CDK2 degrader that protects against cisplatin- and noise-induced hearing loss” (Eur J Med Chem, 2021).
Activity calls are given as the source filed them. The rule behind the calls is not given here.

Key:
[1] = tested on: Protein cereblon/Cyclin-dependent kinase 2 (Mus musculus); experiment: Protac activity at CDK2/CRBN E3 ligase in mouse HEI-OC1 cells assessed as induction of CDK2 protein degradation at 100 nM measured after 24 hrs by Western blot analysis
[2] = target: von Hippel-Lindau E3 ligase/Cyclin-dependent kinase 2 (Mus musculus); experiment: Protac activity at CDK2/VHL E3 ligase in mouse HEI-OC1 cells assessed as induction of CDK2 protein degradation measured after 24 hrs by Western blot analysis
[3] = target: von Hippel-Lindau disease tumor suppressor/CDK2 (Danio rerio) (UniProt Q7ZWB1+Q68EH9); experiment: PROTAC activity at CDK2/VHL E3 ligase in 5 days post fertilization zebrafish assessed as decrease in CDK2 abundance measured after 24 hrs by immunoblot analysis; conditions: dose 1.0 µM
Method in brief: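 TuAB zebrafish larvae at 4 dpf, kept in E3 medium (pH 7.2) at 28.5°C, exposed 24 h to 0.1 nM–1 μM in E3 (controls 0.1% DMSO). Fish were collected before any ototoxin. Lysates were run at 20–30 μg protein per lane, probed with anti-CDK2 (1:500) against β-actin, and CDK2 bands quantified from three independent experiments.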

[4] = species on record: Danio rerio; experiment: Protection of kainic acid-induced ototoxicity in 5 days post fertilization zebrafish assessed as protection neuromast hair cells at 5 to 100 nM measured after 24 hrs by fluorescence microscopy; conditions: dose 5-100 nM, time 5.0 day
[5] = species on record: Danio rerio; experiment: Protection of cisplatin-induced ototoxicity in 5 days post fertilization zebrafish assessed as protection neuromast hair cells at 0.001 to 1 nM measured after 24 hrs by fluorescence microscopy; assay type: functional, organism-based; conditions: dose upper 1.0 µM, time 5.0 day, in the assay text read “0.001 to 1 µM” for “0.001 to 1 nM”
Method in brief: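 Zebrafish larvae at 4 dpf pre-exposed 24 h to 0.1 nM–1 μM in E3, then co-incubated 6 h with compound plus cisplatin 400 μM. After 1 h recovery, fish were fixed in 4% PFA and immunostained for otoferlin. Hair cells in otic, middle and opercular neuromasts were counted manually under a 40x fluorescence objective, 6–8 fish per experiment; mean ± SEM.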

O=C1CCC(N2C(=O)c3cccc(NCCOCCOCCOCCn4cc(CO[C@H]5CC[C@H](NC(=O)c6n[nH]cc6NC(=O)c6c(F)cccc6F)CC5)nn4)c3C2=O)C(=O)N1 (stereo partly specified)
Activity [1]: inactive

Cc1ncsc1-c1ccc(CNC(=O)[C@@H]2C[C@@H](O)CN2C(=O)[C@@H](NC(=O)COCCn2cc(CCCS(=O)(=O)c3ccc(Nc4nccc(-c5cnc(C)n5C(C)C)n4)cc3)nn2)C(C)(C)C)cc1
DC50 [2]: 100 nM
Activity [3]: Active
Activity [4]: Active
Activity [5]: Active

Cc1ncc(-c2ccnc(Nc3ccc(S(=O)(=O)CCCc4cn(CCOCCOCCOCCNc5cccc6c5C(=O)N(C5CCC(=O)NC5=O)C6=O)nn4)cc3)n2)n1C(C)C (stereo unspecified)
Activity [1]: inactive
